Results: ChEMBL document CHEMBL5385968 (RSC Med Chem, 2024)
Calls of active or inactive are those of the source. The rule behind the calls is not given here.

What was measured:
[1] = Cytotoxicity against CD-1 mouse bone marrow leucocytes assessed as reduction in cell viability at 25 uM incubated for 90 mins by CellTiter-Glo Luminescent assay; assay type: toxicity, cell-based; details: leucocyte
Outline: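 CD-1 mouse bone marrow leukocytes at 10^4 cells/well were exposed to compounds up to 25 μM (highest tested; final DMSO 1%) for 90 min at 37 °C, 5% CO2. Viability was read by CellTiter-Glo luminescence. IC50 values are mean ± SD of three independent experiments.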

[2] = target: T1, Neutrophil elastase (Homo sapiens) (UniProt P08246); experiment: Inhibition of human neutrophil elastase using N-methylsuccinyl-Ala-Ala-Pro-Val-7-amino-4-methylcoumarin as substrate at 50 uM measured every 30 secs for 10 mins by fluorescence based analysis
T1 sequence (whole entry): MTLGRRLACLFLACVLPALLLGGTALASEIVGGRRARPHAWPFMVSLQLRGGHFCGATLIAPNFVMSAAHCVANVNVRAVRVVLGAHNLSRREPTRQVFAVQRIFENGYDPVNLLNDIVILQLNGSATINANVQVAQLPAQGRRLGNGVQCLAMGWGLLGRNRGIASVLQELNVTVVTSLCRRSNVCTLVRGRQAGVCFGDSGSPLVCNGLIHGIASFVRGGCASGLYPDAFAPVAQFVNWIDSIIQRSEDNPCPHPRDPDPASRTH

Leucocyte = experiment: Antiradical activity against PMA-stimulated BALB/c mouse bone marrow leucocytes assessed as inhibition of ROS production at 50 uM measured for 60 mins by chemiluminescence based analysis; assay type: functional, cell-based
Outline: (§1)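 BALB/c mouse bone marrow leukocytes were suspended at 10^6 cells/ml in HBSS with Ca2+/Mg2+ and 40 μM L-012. Compounds were added in HBSS+ (final DMSO 1%), tested up to a highest concentration of 50 μM. Cells were stimulated with 200 nM PMA, and chemiluminescence was read every 2 min for 60 min at 37 °C. IC50 came from % inhibition of the 60-min integrated signal versus log concentration (5–7 concentrations, nonlinear regression). Values are mean ± SD, n=3.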

[3] = Antiradical activity against PMA-stimulated BALB/c mouse bone marrow leucocytes assessed as inhibition of ROS production measured for 60 mins by chemiluminescence based analysis; assay type: functional, cell-based; details: Leucocyte, 1 h
Outline: as §1, with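 “°C.” for “°C. IC50 came from % inhibition of the 60-min integrated signal versus log concentration (5–7 concentrations, nonlinear regression).”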

SMILES | Activity [1] | inhibition [2] | other results
Cc1cccc(C(=O)n2[se]c3ccccc3c2=O)c1 | Non-Toxic |  | 
CCOC(=O)n1[se]c2ccccc2c1=O |  | inactive | 
CCCCCC(=O)n1[se]c2ccccc2c1=O | Non-Toxic |  | inhibition (Leucocyte): inactive
CC(C)(C)C(=O)Oc1ccc(S(=O)(=O)n2[se]c3ccccc3c2=O)cc1 | Non-Toxic |  | 
O=c1c2ccccc2[se]n1-c1ccccc1 |  | inactive | 
CCOC(=O)c1ccc(-n2[se]c3ccccc3c2=O)cc1 | Non-Toxic | inactive | 
O=C(c1ccsc1)n1[se]c2ccccc2c1=O | Non-Toxic | inactive | 
O=C(NC1CC1)n1[se]c2ccccc2c1=O |  | inactive | 
Cc1cccc(NC(=O)c2ccc(-n3[se]c4ccccc4c3=O)cc2)c1 | Non-Toxic | inactive | inhibition (Leucocyte): inactive
CC(C)(C)C(=O)Oc1ccc(S(=O)(=O)Nc2ccccc2C(=O)NCC(=O)O)cc1 | Non-Toxic |  | 
CCOC(=O)CC(=O)n1[se]c2ccccc2c1=O |  | inactive | 
O=C(NC1CC1)c1ccc(-n2[se]c3ccccc3c2=O)cc1 |  | inactive | 
O=C(C1CC1)n1[se]c2ccccc2c1=O |  |  | IC50 [3]: 0.05 µM
